A short description of data set [1]: Antiproliferative activity against human HCT116 cells after 72 hrs by MTT assay. Type of data set: functional, cell-based. Particulars: HCT-116, 72 h. In a few lines:
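MTT viability after 72 h exposure. Cells seeded at 2500/well and left 24 h before compound addition; DMSO at 0.5% v/v final. MTT added in FBS-free medium for 3 h at 37 °C, formazan dissolved in DMSO, absorbance read at 570 nm. IC50 from a sigmoidal fit of % viability vs log concentration; triplicates on separate occasions using two different stock solutions.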
Background: Tetrazolium assays rely on reduction of a dye to a coloured formazan, in cell work by metabolically active cells.

The target of data set [2] is Histone deacetylase 5 (Homo sapiens) (UniProt Q9UQL6). Put plainly: Inhibition of human recombinant C-terminal His-tagged HDAC5 (656 to 1122 residues) expressed in insect cells at 10 uM preincubated with enzyme followed by acetyl-Lys(trifluoroacetyl)-AMC substrate addition measured after 2 hrs by fluorescence assay relative to control. The method in brief:
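HDAC enzyme in 50 mM Tris-HCl pH 8.0, 137 mM NaCl, 2.7 mM KCl, 1 mM MgCl2 was pre-incubated with compound dosed from DMSO. The reaction was started with the class IIa substrate acetyl-Lys(trifluoroacetyl)-AMC and run 2 h at 30 °C. Developer with trichostatin A stopped it, and fluorescence (Ex/Em 360/460 nm) was read at plateau. Single test concentration 10 µM.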

A short description of data set [3]: Half life in rat liver microsomes at 3 uM preincubated for 5 mins followed by NADPH addition by LC-MS/MS analysis. Type of data set: ADME. The method in brief: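 Male and female rat liver microsomes (0.3 mg protein/mL final) with compound at 3 μM final in 0.1 M phosphate buffer pH 7.4. Preincubated 5 min at 37 °C, then started with NADPH (1 mM final). Sampled at 0, 5, 10, 15, 30 and 45 min and quenched with cold acetonitrile containing internal standard. Read by LC-MS/MS; run in triplicate; midazolam (3 μM) as positive control.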
(In general: Microsomes from liver hold many membrane-bound enzymes, among them those of drug oxidation.)

The target in data set [4] is T1, Non-receptor tyrosine-protein kinase TYK2 (Homo sapiens, UniProt P29597). Nature of the data set: Inhibition of human TYK2 (V877 to C1187 residues) expressed in mammalian expression system by KINOMEScan assay.
T1 sequence (P29597 whole entry, the tested form may be a part): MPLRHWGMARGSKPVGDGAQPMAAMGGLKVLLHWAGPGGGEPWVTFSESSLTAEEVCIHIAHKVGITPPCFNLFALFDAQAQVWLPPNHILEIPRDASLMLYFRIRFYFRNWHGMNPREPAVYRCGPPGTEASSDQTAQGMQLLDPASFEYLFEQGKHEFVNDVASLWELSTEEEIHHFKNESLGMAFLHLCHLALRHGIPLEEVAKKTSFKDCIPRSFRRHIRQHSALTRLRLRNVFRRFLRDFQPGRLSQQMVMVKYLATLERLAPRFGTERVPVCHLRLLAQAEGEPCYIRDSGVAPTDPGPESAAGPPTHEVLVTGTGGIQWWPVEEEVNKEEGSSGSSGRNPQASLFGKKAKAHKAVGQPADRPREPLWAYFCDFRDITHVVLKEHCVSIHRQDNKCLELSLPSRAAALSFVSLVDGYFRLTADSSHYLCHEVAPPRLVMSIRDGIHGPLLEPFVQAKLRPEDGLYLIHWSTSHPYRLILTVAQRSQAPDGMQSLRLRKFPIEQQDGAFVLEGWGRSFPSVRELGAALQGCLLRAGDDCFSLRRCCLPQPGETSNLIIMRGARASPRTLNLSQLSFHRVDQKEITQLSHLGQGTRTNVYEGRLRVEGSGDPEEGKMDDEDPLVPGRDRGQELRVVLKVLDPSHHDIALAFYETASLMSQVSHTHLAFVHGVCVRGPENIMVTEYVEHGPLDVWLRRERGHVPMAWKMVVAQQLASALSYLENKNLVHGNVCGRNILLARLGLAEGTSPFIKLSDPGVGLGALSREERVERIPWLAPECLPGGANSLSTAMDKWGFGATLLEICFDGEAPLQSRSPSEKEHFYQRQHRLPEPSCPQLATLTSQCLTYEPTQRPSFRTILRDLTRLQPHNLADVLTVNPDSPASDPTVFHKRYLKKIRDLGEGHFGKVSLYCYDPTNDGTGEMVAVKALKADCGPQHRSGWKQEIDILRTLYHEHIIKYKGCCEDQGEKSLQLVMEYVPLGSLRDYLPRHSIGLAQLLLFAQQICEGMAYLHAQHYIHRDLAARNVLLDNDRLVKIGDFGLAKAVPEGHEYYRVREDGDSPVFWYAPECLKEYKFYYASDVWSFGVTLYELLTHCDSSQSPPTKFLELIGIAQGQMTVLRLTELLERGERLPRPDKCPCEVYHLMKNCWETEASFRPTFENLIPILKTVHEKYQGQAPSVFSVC
The nature of data set [5]: Antiproliferative activity against human MCF7 cells after 72 hrs by MTT assay. Type of data set: functional, cell-based. The settings on record: MCF7, 72 h.
Data set [6] has as its system MOLM-14. Nature of the data set: Induction of apoptosis in human MOLM14 cells assessed as early apoptotic cells at 1.5 uM after 48 hrs by Annexin-V FITC/propidium iodide staining based flow cytometry (reference value: 3.6 to 3.7%). Type of data set: functional. Background: Flow cytometry measures light scatter and fluorescence of single cells or particles in a stream.

Data set [7] addresses T2, Mitogen-activated protein kinase 10 (Homo sapiens, UniProt P53779). Put plainly: Inhibition of full length human MAPK10 (V28 to Q422 residues) expressed in mammalian expression system by KINOMEScan assay.
Data set [8] is described as follows: Growth inhibition of human HL60 cells at 4 uM relative to control. The settings on record: HL-60, read-out: GI. Type of data set: functional.
Data set [9] is described as follows: Antiproliferative activity against human MOLM14 cells harboring FLT3-ITD mutant after 48 hrs by CellTiter-Glo assay. Type of data set: functional, cell-based. Particulars: MOLM-14, 48 h.
The nature of data set [10]: Antiproliferative activity against human Jurkat cells. Type of data set: functional, cell-based.
Data set [11] concerns the target T1, Non-receptor tyrosine-protein kinase TYK2. Nature of the data set: Inhibition of human TYK2 (V877 to C1187 residues) expressed in mammalian expression system assessed as residual activity at 100 nM by KINOMEScan assay relative to control. The method in brief: (§1)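 DiscoveRx competition-binding panel of 97 kinases, measuring binding to the kinase ATP site rather than catalytic turnover. The test compound was run at a single 100 nM concentration. Results are given as % of control binding.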

The target of data set [12] is T2, Mitogen-activated protein kinase 10. Nature of the data set: Inhibition of human MAPK10 (V28 to Q422 residues) expressed in mammalian expression system assessed as residual activity at 100 nM by KINOMEScan assay relative to control. The method in brief:
as §1

The subject of data set [13] is MOLM-14. Nature of the data set: Induction of apoptosis in human MOLM14 cells assessed as early apoptotic cells at 0.75 uM after 48 hrs by Annexin-V FITC/propidium iodide staining based flow cytometry (reference value: 3.6 to 3.7%). Type of data set: functional. The method in brief: (§2)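 MOLM-14 cells treated 48 h at the stated concentrations; doxorubicin as positive control. Stained with Annexin V-FITC and propidium iodide and analysed by flow cytometry (at least 10,000 events). Gated quadrants: Annexin V−/PI− viable, Annexin V+/PI− early apoptotic, Annexin V+/PI+ late apoptotic.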

A short description of data set [14]: Antiproliferative activity against human PC3 cells after 72 hrs by MTT assay. The settings on record: PC-3, 72 h. Type of data set: functional, cell-based.
For data set [15], the target named is Phosphatidylinositol 4,5-bisphosphate 3-kinase catalytic subunit gamma isoform (Homo sapiens, UniProt P48736). Nature of the data set: Inhibition of human PI3Kgamma (S144 to A1102 residues) expressed in mammalian expression system assessed as residual activity at 100 nM by KINOMEScan assay relative to control. In a few lines:
as §1

Data set [16] addresses Tyrosine-protein kinase JAK2 (Homo sapiens, UniProt O60674). Nature of the data set: Inhibition of JAK2 (unknown origin) preincubated for 20 mins followed by [33P]ATP addition measured after 120 mins by Hotspot assay.
Data set [17] can be described thus: Antiproliferative activity against human KG1 cells after 48 hrs by CellTiter-Glo assay. Type of data set: functional, cell-based. Particulars: KG-1, 48 h.
Data set [18] deals with MOLM-14. Put plainly: Induction of apoptosis in human MOLM14 cells assessed as late apoptotic cells at 0.75 uM after 48 hrs by Annexin-V FITC/propidium iodide staining based flow cytometry (reference value: 2.1 to 2.2%). Type of data set: functional. In a few lines:
as §2

Data set [19] deals with Histone deacetylase 7 (Homo sapiens) (UniProt Q8WUI4). Put plainly: Inhibition of human recombinant N-terminal GST-tagged HDAC7 (518 to 991 residues) expressed in insect cells at 10 uM preincubated with enzyme followed by […] addition measured after 2 hrs by fluorescence assay relative to control. In a few lines:
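HDAC enzyme in Tris-HCl pH 8.0 buffer with NaCl, KCl and MgCl2 was pre-incubated with compound from DMSO. Substrate was then added and the reaction ran 2 h at 30 °C. It was stopped with developer containing trichostatin A, and fluorescence (Ex/Em 360/460 nm) was read at plateau. Single test concentration 10 µM.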

Data set [20] has as its system MOLM-14. Nature of the data set: Induction of apoptosis in human MOLM14 cells assessed as late apoptotic cells at 3 uM after 48 hrs by Annexin-V FITC/propidium iodide staining based flow cytometry (reference value: 2.1 to 2.2%). Type of data set: functional. The method in brief:
as §2

The target in data set [21] is High affinity nerve growth factor receptor (Homo sapiens, UniProt P04629). Nature of the data set: Inhibition of human NTRK1 (G475 to G790 residues) expressed in mammalian expression system by KINOMEScan assay.
Sequence of High affinity nerve growth factor receptor (P04629 whole entry, the tested form may be a part): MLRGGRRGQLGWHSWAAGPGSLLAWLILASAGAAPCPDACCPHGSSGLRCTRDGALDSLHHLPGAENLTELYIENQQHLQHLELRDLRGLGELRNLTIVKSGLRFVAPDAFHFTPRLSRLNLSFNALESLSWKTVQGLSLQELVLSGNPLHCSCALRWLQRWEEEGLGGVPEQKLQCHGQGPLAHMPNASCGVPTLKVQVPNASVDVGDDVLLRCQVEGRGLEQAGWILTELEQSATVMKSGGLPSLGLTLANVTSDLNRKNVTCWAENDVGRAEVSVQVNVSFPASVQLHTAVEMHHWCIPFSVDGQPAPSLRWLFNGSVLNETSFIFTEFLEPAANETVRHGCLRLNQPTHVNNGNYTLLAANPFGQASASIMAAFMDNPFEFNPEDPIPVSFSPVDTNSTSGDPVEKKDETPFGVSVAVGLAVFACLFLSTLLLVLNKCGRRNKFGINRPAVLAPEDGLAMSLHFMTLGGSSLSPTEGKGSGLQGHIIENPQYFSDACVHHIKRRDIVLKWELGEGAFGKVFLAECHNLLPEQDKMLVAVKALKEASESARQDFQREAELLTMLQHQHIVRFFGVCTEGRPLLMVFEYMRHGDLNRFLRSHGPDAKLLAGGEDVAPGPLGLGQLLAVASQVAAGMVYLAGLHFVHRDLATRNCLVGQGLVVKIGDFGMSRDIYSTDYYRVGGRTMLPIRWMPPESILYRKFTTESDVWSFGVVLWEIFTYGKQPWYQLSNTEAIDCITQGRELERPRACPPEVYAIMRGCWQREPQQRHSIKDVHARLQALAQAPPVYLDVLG
Data set [22] deals with MOLM-14. Nature of the data set: Induction of apoptosis in human MOLM14 cells assessed as late apoptotic cells at 1.5 uM after 48 hrs by Annexin-V FITC/propidium iodide staining based flow cytometry (reference value: 2.1 to 2.2%). Type of data set: functional.

T2 sequence (P53779 whole entry, the tested form may be a part): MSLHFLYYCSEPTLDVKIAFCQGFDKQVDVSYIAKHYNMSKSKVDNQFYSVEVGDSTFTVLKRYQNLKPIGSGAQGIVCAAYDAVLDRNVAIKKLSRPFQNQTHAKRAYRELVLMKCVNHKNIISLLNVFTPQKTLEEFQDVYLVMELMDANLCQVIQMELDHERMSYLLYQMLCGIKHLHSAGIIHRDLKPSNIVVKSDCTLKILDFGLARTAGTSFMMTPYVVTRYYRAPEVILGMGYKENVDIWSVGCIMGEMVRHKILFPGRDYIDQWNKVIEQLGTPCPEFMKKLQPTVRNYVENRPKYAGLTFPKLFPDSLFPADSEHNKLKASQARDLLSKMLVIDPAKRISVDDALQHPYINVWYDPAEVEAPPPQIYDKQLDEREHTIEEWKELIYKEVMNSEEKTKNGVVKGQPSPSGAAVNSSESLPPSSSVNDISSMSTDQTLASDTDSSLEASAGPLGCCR
Sequence of Tyrosine-protein kinase JAK2 (O60674 whole entry): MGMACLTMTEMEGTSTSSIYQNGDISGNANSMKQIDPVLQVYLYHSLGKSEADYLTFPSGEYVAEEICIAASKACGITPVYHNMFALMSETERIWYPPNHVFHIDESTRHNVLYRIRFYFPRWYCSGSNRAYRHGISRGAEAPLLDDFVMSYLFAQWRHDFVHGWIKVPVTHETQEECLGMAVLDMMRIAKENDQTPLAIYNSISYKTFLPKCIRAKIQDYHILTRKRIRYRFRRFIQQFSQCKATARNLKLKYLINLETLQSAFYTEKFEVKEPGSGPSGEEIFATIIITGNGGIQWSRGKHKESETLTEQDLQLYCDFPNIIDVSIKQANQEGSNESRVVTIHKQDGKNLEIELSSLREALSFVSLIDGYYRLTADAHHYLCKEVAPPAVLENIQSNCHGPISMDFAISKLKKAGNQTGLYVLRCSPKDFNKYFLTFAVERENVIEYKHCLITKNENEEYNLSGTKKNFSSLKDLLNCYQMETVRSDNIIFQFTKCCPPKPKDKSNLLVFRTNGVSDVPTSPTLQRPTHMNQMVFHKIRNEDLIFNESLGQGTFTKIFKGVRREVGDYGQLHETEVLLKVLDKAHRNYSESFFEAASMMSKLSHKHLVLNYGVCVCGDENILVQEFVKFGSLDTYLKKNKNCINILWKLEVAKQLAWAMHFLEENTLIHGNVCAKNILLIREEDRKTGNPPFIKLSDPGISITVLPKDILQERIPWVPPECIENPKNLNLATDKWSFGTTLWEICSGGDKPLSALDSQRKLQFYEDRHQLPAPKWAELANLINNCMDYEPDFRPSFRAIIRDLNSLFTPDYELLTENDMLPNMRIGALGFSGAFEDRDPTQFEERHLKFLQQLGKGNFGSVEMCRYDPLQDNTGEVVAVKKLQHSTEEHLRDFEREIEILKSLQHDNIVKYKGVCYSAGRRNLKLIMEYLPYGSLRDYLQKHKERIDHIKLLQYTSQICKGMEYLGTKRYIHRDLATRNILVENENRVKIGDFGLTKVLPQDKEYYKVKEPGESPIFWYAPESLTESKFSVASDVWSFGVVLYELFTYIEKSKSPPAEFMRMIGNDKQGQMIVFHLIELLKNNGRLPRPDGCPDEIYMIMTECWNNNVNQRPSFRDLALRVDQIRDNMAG
Sequence of Phosphatidylinositol 4,5-bisphosphate 3-kinase catalytic subunit gamma isoform (P48736 whole entry, looked up, the tested form may be a part, canonical isoform): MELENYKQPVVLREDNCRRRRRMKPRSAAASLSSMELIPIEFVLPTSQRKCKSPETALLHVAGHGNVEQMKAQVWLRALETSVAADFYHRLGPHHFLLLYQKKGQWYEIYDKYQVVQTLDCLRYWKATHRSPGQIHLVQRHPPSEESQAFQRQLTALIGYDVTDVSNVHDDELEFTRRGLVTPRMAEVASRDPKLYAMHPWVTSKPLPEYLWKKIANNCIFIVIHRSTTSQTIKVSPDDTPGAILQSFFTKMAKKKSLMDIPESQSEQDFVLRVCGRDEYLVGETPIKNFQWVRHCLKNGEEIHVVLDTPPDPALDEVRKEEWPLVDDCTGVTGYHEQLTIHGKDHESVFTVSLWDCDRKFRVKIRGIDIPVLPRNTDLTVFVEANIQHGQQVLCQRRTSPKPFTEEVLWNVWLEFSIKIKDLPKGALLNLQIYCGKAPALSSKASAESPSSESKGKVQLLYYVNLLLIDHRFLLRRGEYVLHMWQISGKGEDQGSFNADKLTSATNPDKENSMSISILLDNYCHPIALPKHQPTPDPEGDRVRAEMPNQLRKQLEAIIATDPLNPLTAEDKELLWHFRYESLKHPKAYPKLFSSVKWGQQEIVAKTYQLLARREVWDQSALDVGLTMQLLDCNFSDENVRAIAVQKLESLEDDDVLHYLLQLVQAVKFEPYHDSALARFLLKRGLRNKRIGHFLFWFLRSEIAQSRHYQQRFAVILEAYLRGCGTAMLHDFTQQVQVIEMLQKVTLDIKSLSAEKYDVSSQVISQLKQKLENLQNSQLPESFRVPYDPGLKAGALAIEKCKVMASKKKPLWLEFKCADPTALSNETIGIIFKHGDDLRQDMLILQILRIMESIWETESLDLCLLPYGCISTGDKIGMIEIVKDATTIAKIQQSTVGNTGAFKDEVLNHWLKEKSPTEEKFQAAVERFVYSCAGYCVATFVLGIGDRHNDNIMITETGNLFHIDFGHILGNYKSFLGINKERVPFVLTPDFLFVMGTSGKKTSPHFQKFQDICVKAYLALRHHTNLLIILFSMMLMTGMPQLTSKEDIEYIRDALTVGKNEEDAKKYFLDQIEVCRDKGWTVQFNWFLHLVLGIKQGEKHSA

For orientation: IC50 means the concentration at which inhibition is half-maximal. Read a high IC50 as weaker potency in that assay. As a reminder, the inhibition is the change of the read-out against control, counted positive when it falls. For orientation: half-life means the time in which the quantity being followed falls by half. Lower therefore signals rapid decline. On to `O=C(CCCCCCOc1ccc2cc1COC/C=C/COCc1cccc(c1)-c1ccnc(n1)N2)NO`, for which the IC50 in data set [1] was 2.23 µM; in [4], 0.01 to 1 µM; in data set [5], 1.47 µM; in [7] it was 1 to 10 µM; in data set [9], 1.14 µM; in data set [10], 1.19 µM. Besides, the IC50 in data set [14] was 1.7 µM; in data set [16], 0.0014 µM; in data set [17] it was 1.63 µM; in data set [21], 1 to 10 µM. Besides, the inhibition was 16.1% in data set [2] and 1.3% in data set [19]. The molecule also gave a half-life at 3 µM in data set [3] of 17.3 to 26.3 min. Also, the Activity was found to be 12.7% in data set [6]; 4.9% in data set [11]; 29% in [12]; 13.3% in data set [13]; 5.7% in data set [15]; 5% in data set [18]. Besides, the Activity is listed as 34.3% in data set [20] and 13% in data set [22]. Further, in data set [8], the inhibition of growth at 4 µM came to 47%.
